Results from PubChem BioAssay AID504543 (Southern Research Specialized Biocontainment Screening …, 2011).
Active and inactive are the calls of the source.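 The calls were made as follows: active = phage lysis blocked by at least 50% at any tested concentration; inactive = the rest.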

Tests used:
[1] = system: E. coli UTI89 K1F phage lysis inhibition, OD600 3 h; assay: protection of UTI89 from K1F lysis – strain UTI89, C7 control, set 2, capsule biogenesis inhibitor project, dose response (AID 504543); settings: for CC50: measured here: cytotoxicity
Procedure, shortened: (§1)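 Assay system: Escherichia coli UTI89 (K1 capsule) plus phage-resistant kpsM mutant | Medium: LB broth, overnight cultures diluted 1:100 | Reagent: K1F phage | Incubation: 1.25 h compound pre-incubation at 37 °C, 3 h phage exposure | Technique: OD600 absorbance | Controls: kpsM mutant, 1% DMSO wells | Replicates: Quadruplicate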

[2] = as above; settings: E. coli UTI89 K1F phage lysis inhibition, OD600 3 h; at 300 µM (top of the series)
Procedure, shortened: as §1

Compound	CC50 [1] [µM]	inhibition of phage lysis [2]	IC50 [1] [µM]
NC(N)=N/N=C/c1ccc(OCc2ccccc2)cc1	9.38	-28.3% (inactive)	–
Cc1cccc(-c2cc(C(=O)O)c3ccccc3n2)c1	138	-1.53% (inactive)	–
O=C(Nc1cccc(C2=NCCN2)c1)Nc1cccc(C2=NCCN2)c1	69.1	14.2% (inactive)	–
N=C(N)SCCc1cccc(CCSC(=N)N)c1	181	–	135
O=C1c2c(O)ccc(O)c2C(=O)c2c(NCCNCCO)ccc(NCCNCCO)c21	> 300	–	201
COc1cc(/C=N/N=C(N)N)ccc1OCc1ccccc1Cl	11.4	-29.8% (inactive)	–
CCN(CC)c1ccc2c(-c3ccc(S(=O)(=O)O)cc3S(=O)(=O)O)c3ccc(=[N+](CC)CC)cc-3oc2c1	< 2.35	-8.77% (inactive)	–
COc1ccc(-c2cc(C(=O)O)c3ccccc3n2)cc1	112	1.1% (inactive)	–
